Results from ChEMBL document CHEMBL1153864, “Phase transfer catalyzed synthesis of bis-quinolines: antileishmanial activity in experimental visceral leishmaniasis and in vitro antibacterial evaluation” (Eur J Med Chem, 2009).
Values after ≈ are worked out from the molar mass of the structure shown. Active and inactive are the calls of the source. No cut-off for these calls is given here.

How the values were obtained:
Escherichia coli [1] = test: Antibacterial activity against Escherichia coli ATCC 25938 at 10 ug/ml after 24 hrs by agar dilution method; type: functional, organism-based
Summary of the method: (§1)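 Agar dilution MIC. Compound dissolved in sterile 0.2% DMSO, diluted in distilled water and mixed into molten nutrient agar (pH 7.2–7.4) at 5, 10, 25, 50; plate with 0.2% DMSO as control. Gram-positives grown 18 h in nutrient broth, Gram-negatives in peptone water. Stationary-phase suspension set to 0.5 McFarland, diluted 1:100, spot-inoculated at about 10^5 CFU per loopful. Plates held 24 h at 37 °C (up to 72 h if needed). MIC is the lowest level with no growth.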

Proteus mirabilis [2] = test: Antibacterial activity against Proteus mirabilis 175 at 50 ug/ml after 24 hrs by agar dilution method; type: functional; settings: Proteus mirabilis, 175, 24 h; summary of the method: as §1
Vibrio cholerae [3] = test: Antibacterial activity against Vibrio cholerae 582 at 25 ug/ml after 24 hrs by agar dilution method; type: functional; settings: Vibrio cholerae, 582, 24 h
Escherichia coli [4] = test: Antibacterial activity against Escherichia coli ATCC 25938 after 24 hrs by agar dilution method; type: functional; settings: ATCC 25938, 24 h; summary of the method: as §1
Bacillus licheniformis [5] = test: Antibacterial activity against […] Bacillus licheniformis NCTC 10341 at 10 ug/ml after 24 hrs by agar dilution method; type: functional, organism-based; summary of the method: as §1
Mus musculus [6] = test: Toxicity in BALB/c mouse assessed as effect on serum glutamate pyruvate transaminase levels at 12.5 mg/kg, ip administered two times per week for 4 weeks; type: organism-based; set-up: dose 12.5 mg/kg, route intraperitoneal; settings: in vivo, 672 h
Summary of the method: (§2)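 Normal BALB/c mice were dosed ip twice per week for 4 weeks. Blood was collected one month after treatment, and serum SGPT and SGOT (IU/l) and blood urea (mg/dl) were measured with commercial kits and compared with untreated normal mice.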

Leishmania donovani [7] = test: Antileishmanial activity against Leishmania donovani MHOM/IN/1983/AG83 amastigotes by Giemsa staining; type: functional, organism-based
Summary of the method: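 Peritoneal macrophages from thioglycolate-elicited exudate (~2×10^6/ml), adhered overnight on coverslips in RPMI-1640 + 10% FBS at 37 °C, 5% CO2. Infected 6 h with stationary-phase AG83 promastigotes (2×10^7/ml), washed, then exposed 24 h to 0.5, 1, 3, 5, 10 compound. Methanol-fixed, Giemsa-stained; amastigotes per 200 macrophages counted against untreated controls.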

Shigella dysenteriae [8] = test: Antibacterial activity against Shigella dysenteriae 7 NCTC 519/66 at 25 ug/ml after 24 hrs by agar dilution method; type: functional; settings: 7 NCTC 519/66, 24 h
Pseudomonas aeruginosa [9] = test: Antibacterial activity against Pseudomonas aeruginosa ATCC 27853 at 25 ug/ml after 24 hrs by agar dilution method; type: functional; settings: ATCC 27853, 24 h; summary of the method: as §1
Salmonella typhimurium = test: Antibacterial activity against Salmonella Typhimurium NCTC 74 at 25 ug/ml after 24 hrs by agar dilution method; type: functional, organism-based; settings: Salmonella enterica subsp. enterica serovar Typhimurium; summary of the method: as §1
Mus musculus [10] = test: Toxicity in BALB/c mouse assessed as effect on blood urea levels at 5.5 mg/kg, ip administered two times per week for 4 weeks; type: organism-based; set-up: dose 5.5 mg/kg, route intraperitoneal; settings: in vivo, 672 h; summary of the method: as §2
Shigella dysenteriae [11] = test: Antibacterial activity against Shigella dysenteriae 6 NCTC 100/54 at 25 ug/ml after 24 hrs by agar dilution method; type: functional, organism-based
[12] = Down regulation of IL6 release Leishmania donovani MHOM/IN/1983/AG83 infected interferon gamma-stimulated golden Syrian hamster peritoneal macrophages; type: functional, cell-based; settings: Mesocricetus auratus; Macrophage
Staphylococcus aureus [13] = test: Antibacterial activity against Staphylococcus aureus ML6 at 5 ug/ml after 24 hrs by agar dilution method; type: functional, organism-based; summary of the method: as §1
Bacillus licheniformis [14] = test: Antibacterial activity against […] Bacillus licheniformis NCTC 10341 at 5 ug/ml after 24 hrs by agar dilution method; type: functional, organism-based; summary of the method: as §1
Proteus mirabilis [15] = test: Antibacterial activity against Proteus mirabilis 175 at 5 ug/ml after 24 hrs by agar dilution method; type: functional, organism-based; summary of the method: as §1
Staphylococcus aureus [16] = test: Antibacterial activity against Staphylococcus aureus ML145 at 10 ug/ml after 24 hrs by agar dilution method; type: functional; settings: ML145, 24 h; summary of the method: as §1
Staphylococcus aureus [17] = test: Antibacterial activity against Staphylococcus aureus ML145 at 50 ug/ml after 24 hrs by agar dilution method; type: functional; settings: ML145, 24 h; summary of the method: as §1
Shigella dysenteriae [18] = test: Antibacterial activity against Shigella dysenteriae 6 NCTC 100/54 at 50 ug/ml after 24 hrs by agar dilution method; type: functional; settings: 6 NCTC 100/54, 24 h
Shigella dysenteriae [19] = test: Antibacterial activity against Shigella dysenteriae 6 NCTC 100/54 at 10 ug/ml after 24 hrs by agar dilution method; type: functional, organism-based
Pseudomonas aeruginosa [20] = test: Antibacterial activity against Pseudomonas aeruginosa ATCC 27853 at 5 ug/ml after 24 hrs by agar dilution method; type: functional, organism-based; summary of the method: as §1
Mus musculus [21] = test: Toxicity in BALB/c mouse assessed as effect on serum glutamate oxaloacetate transaminase levels at 5.5 mg/kg, ip administered two times per week for 4 weeks; type: organism-based; set-up: dose 5.5 mg/kg, route intraperitoneal; settings: in vivo, 672 h; summary of the method: as §2
Leishmania donovani [22] = test: Antileishmanial activity against Leishmania donovani MHOM/IN/1983/AG83 promastigotes after 4 hrs by MTT assay; type: functional, organism-based; settings: MHOM/IN/1983/AG83, 4 h
Summary of the method: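 AG83 promastigotes kept at 22 °C in M199 + 10% FBS. Log-phase cells (2×10^6/ml) exposed 2 h at 22 °C to 1, 3, 5, 7, 10, 15 compound; DMSO at 0.1% final. Cells washed with PBS, incubated 4 h at 22 °C with MTT (2 mg/ml). Formazan dissolved in DMSO and read at 570 nm; % lysis computed, IC50 by linear regression.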

Vibrio cholerae [23] = test: Antibacterial activity against Vibrio cholerae 582 at 5 ug/ml after 24 hrs by agar dilution method; type: functional; settings: Vibrio cholerae, 582, 24 h
Proteus mirabilis [24] = test: Antibacterial activity against Proteus mirabilis 7 after 24 hrs by agar dilution method; type: functional; settings: Proteus mirabilis, 7, 24 h; summary of the method: as §1
Shigella dysenteriae [25] = test: Antibacterial activity against Shigella dysenteriae 6 NCTC 100/54 at 5 ug/ml after 24 hrs by agar dilution method; type: functional, organism-based
Vibrio cholerae [26] = test: Antibacterial activity against Vibrio cholerae 582 at 10 ug/ml after 24 hrs by agar dilution method; type: functional; settings: Vibrio cholerae, 582, 24 h
Shigella dysenteriae [27] = test: Antibacterial activity against Shigella dysenteriae 7 NCTC 519/66 at 10 ug/ml after 24 hrs by agar dilution method; type: functional; settings: 7 NCTC 519/66, 24 h
Proteus mirabilis [28] = test: Antibacterial activity against Proteus mirabilis 175 at 25 ug/ml after 24 hrs by agar dilution method; type: functional, organism-based; summary of the method: as §1
Leishmania donovani [29] = test: Antileishmanial activity against Leishmania donovani MHOM/IN/1983/AG83 promastigotes infected BALB/c mouse assessed as liver weight at 5.5 mg/kg, ip administered two times per week for 4 weeks; type: functional; settings: route intraperitoneal
Summary of the method: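 BALB/c mice (4-6 weeks) were infected iv with 2 × 10^7 freshly transformed promastigotes. One month later, groups were dosed ip in 0.2% Tween 80 in PBS (0.02 M), twice weekly for one month (8 doses); controls got vehicle only. Mice were killed one month post-treatment and spleen and liver were weighed. Parasite load came from Giemsa impression smears as organ weight (mg) × amastigotes per cell nucleus × 2 × 10^5. Values are mean ± S.E. of 5 mice; unpaired t-test.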

Proteus mirabilis [30] = test: Antibacterial activity against Proteus mirabilis 7 at 50 ug/ml after 24 hrs by agar dilution method; type: functional; settings: Proteus mirabilis, 7, 24 h; summary of the method: as §1
Escherichia coli [31] = test: Antibacterial activity against Escherichia coli ATCC 25938 at 50 ug/ml after 24 hrs by agar dilution method; type: functional; settings: ATCC 25938, 24 h; summary of the method: as §1

In the case of Clc1ccc(OCOc2ccc(Cl)c3cccnc23)c2ncccc12, the Activity (Escherichia coli [1]) is reported as “inactive”, the inhibition at 50 µg/mL (Proteus mirabilis [2]) is reported as 100% and the inhibition at 25 µg/mL (Vibrio cholerae [3]) is reported as 100%. The MIC (Escherichia coli [4]) was 50 µg/mL (≈ 135 µM), the Activity (Bacillus licheniformis [5]) was “inactive” and the Activity (Mus musculus [6]) was “Non-toxic”. It also gave an IC50 (Leishmania donovani [7]) of 2.1 µg/mL (≈ 5.66 µM), an inhibition at 25 µg/mL (Shigella dysenteriae [8]) of 100% and an inhibition at 25 µg/mL (Pseudomonas aeruginosa [9]) of 100%. For the same compound, the Activity (Salmonella typhimurium) was “inactive”, the Activity (Mus musculus [10]) was “Non-toxic” and the Activity (Shigella dysenteriae [11]) was “inactive”. For the same compound, the Activity [12] was “Active”, the Activity (Staphylococcus aureus [13]) was “inactive” and the Activity (Bacillus licheniformis [14]) was “inactive”. The Activity (Proteus mirabilis [15]) was “inactive”, the inhibition at 10 µg/mL (Staphylococcus aureus [16]) was 100% and the inhibition at 50 µg/mL (Staphylococcus aureus [17]) was 100%. For the same compound, the inhibition at 50 µg/mL (Shigella dysenteriae [18]) was 100%, the Activity (Shigella dysenteriae [19]) was “inactive” and the Activity (Pseudomonas aeruginosa [20]) was “inactive”. The Activity (Mus musculus [21]) was “Non-toxic”, the IC50 (Leishmania donovani [22]) was 2 µg/mL (≈ 5.39 µM) and the inhibition at 5 µg/mL (Vibrio cholerae [23]) was 100%. For the same compound, the MIC (Proteus mirabilis [24]) was 50 µg/mL (≈ 135 µM), the Activity (Shigella dysenteriae [25]) was “inactive” and the inhibition at 10 µg/mL (Vibrio cholerae [26]) was 100%. The inhibition at 10 µg/mL (Shigella dysenteriae [27]) was 100%, the Activity (Proteus mirabilis [28]) was “inactive” and the Activity (Leishmania donovani [29]) was 1120 mg. The inhibition at 50 µg/mL (Proteus mirabilis [30]) was 100% and the inhibition at 50 µg/mL (Escherichia coli [31]) was 100%.
